Assay results: BindingDB's records for doi:10.1021/jm950700s (Schering-Plough Research Institute, 1997)

What was measured:
[1] = biological target: Potassium-transporting ATPase alpha chain 1/subunit beta (Oryctolagus cuniculus); test: Inhibition of H+/K+ ATPase as reduced acid formation in rabbit gastric glands
[2] = biological target: Potassium-transporting ATPase (Sus scrofa, UniProt P19156); test: Inhibition of purified H+/K+ ATPase at pH 7.4 as released inorganic phosphate from ATP using hog stomach gastric membrane vesicles
Sequence of Potassium-transporting ATPase (P19156 whole entry, looked up): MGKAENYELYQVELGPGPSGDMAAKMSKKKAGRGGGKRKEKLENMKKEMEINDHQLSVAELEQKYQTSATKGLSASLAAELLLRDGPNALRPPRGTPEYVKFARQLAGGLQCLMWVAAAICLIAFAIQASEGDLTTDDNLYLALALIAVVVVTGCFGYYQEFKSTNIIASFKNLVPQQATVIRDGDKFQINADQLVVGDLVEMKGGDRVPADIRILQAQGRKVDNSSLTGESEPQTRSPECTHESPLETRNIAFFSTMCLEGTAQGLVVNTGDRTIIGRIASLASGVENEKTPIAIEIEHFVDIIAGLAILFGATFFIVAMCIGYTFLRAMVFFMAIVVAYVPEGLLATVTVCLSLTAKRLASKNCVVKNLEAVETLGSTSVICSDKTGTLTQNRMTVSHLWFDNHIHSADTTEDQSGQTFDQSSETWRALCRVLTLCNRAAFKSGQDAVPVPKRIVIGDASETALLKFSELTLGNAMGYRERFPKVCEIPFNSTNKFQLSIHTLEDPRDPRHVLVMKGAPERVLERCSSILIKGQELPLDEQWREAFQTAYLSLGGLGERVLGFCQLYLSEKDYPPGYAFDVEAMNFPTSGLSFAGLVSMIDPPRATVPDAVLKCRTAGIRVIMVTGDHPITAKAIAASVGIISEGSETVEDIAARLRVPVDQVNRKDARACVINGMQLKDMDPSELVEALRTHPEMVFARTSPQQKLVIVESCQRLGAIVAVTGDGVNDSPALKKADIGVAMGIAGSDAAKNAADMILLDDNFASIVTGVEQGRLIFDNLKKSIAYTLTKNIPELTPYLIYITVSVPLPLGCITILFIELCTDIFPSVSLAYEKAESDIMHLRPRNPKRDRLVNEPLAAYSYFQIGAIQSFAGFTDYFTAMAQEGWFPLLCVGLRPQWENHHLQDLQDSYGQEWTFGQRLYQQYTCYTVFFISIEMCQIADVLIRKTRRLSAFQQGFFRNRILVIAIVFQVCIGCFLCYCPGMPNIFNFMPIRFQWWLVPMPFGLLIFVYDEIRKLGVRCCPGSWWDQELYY
How it was run: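 Gastric membrane vesicles from hog stomach were prepared by differential and zonal density gradient centrifugation. Activity was read as inorganic phosphate released from ATP at pH 7.4. Protein was measured by the Bradford method against a gammaglobulin standard.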

IC50 [1] [µM] | IC50 [2] [µM] | SMILES
442 | 206 | Cc1nc2c(C/C=C/c3ccccc3)cccn2c1CC#N
 | 178 | Cc1nc2c(OCc3ccccc3)nccn2c1N
